# Results reported in ChEMBL document CHEMBL4376883, “Discovery and Optimization of Small Molecules Targeting the Protein-Protein Interaction of Heat Shock Protein 90 (Hsp90) and Cell Division Cycle 37 as Orally Active Inhibitors for the Treatment of Colorectal Cancer” (J Med Chem, 2020).
# Assays:
# [1] = Stability of the compound in human plasma assessed as parent compound remaining at 1 uM measured after 60 mins by LC-MS/MS analysis; assay type: ADME, cell-free; details: read-out: Stability
# Outline: (§1)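 Compound diluted from 10 mM DMSO stock to 1 μM in mouse or human plasma and held at 37 °C in a water bath. Reactions were stopped with acetonitrile at 0, 10, 30, 60 and 90 min. Parent compound was quantified by LC-MS/MS as % remaining.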
# [2] = Half life in mouse liver microsomes at 10 uM preincubated for 5 mins followed by NADPH addition by LC-MS/MS analysis; assay type: ADME, Microsome
# Outline: (§2)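 Compound at 10 µM preincubated 5 min at 37 °C with human or mouse liver microsomes (0.5 mg/mL) in 100 mM phosphate, pH 7.4. Reaction started with 1 mM NADPH, stopped with cold acetonitrile, centrifuged and analysed by LC-MS/MS.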
# [3] = tested on: HCT-116; experiment: Antiproliferative activity against human HCT116 cells measured after 72 hrs by CCK8 assay; assay type: functional, cell-based; details: HCT-116, 72 h
# Outline: (§3)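 Cells grown in RPMI 1640 with 10% FBS at 37 °C, 5% CO2; STR-authenticated and mycoplasma-checked. Seeded at 3000-5000 cells/well and left 24 h. Serial compound dilutions added for 72 h, with matched DMSO as control. Viability read by CCK8 kit using the standard protocol. IC50 values derived from at least three parallel experiments.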
# [4] = Half life in human liver microsomes at 10 uM preincubated for 5 mins followed by NADPH addition by LC-MS/MS analysis; assay type: ADME, Microsome; outline: as §2
# [5] = Stability of the compound in mouse plasma assessed as parent compound remaining at 1 uM measured after 90 mins by LC-MS/MS analysis; assay type: ADME, cell-free; details: read-out: Stability; outline: as §1
# [6] = MRT in tumor of human HCT116 cells xenografted BALB/c mouse at 80 mg/kg administered as single dose by LC-MS/MS analysis; assay type: ADME, organism-based, Neoplasm
# Outline: (§4)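 HCT116-xenografted mice (n = 6 per group) received a single oral 80 mg/kg dose. Blood and tumor were sampled at 0 to 24 h. Plasma was obtained by centrifugation at 3000 rpm for 10 min. Samples were stored at −80 °C and quantified by LC-MS/MS.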
# [7] = biological target: Heat shock protein HSP90 (Homo sapiens, UniProt P07900+P08238); experiment: Binding affinity to recombinant […] HSP90 N-terminal domain (9 to 236 residues) (unknown origin) expressed in Escherichia coli BL21 (DE3) by isothermal calorimetric method
# Outline: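 ITC: 50 µM Hsp90 in the cell and 300 µM compound in the syringe, both in 20 mM Tris-HCl, 150 mM NaCl, pH 7.4. Nineteen injections at 180 s intervals with stirring at 1000 rpm.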
# [8] = tested on: HCT-116; experiment: Effect on total phosphorylated CDC37 expression in human HCT116 cells up to 10 uM measured after 24 hrs by Western blot analysis; assay type: ADME, cell-based; details: hct-116, 24 h
# Outline: (§5)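 HCT116 cells treated with 0, 1, 5 or 10 µM for 24 h, or with 10 µM for 0, 4, 12, 24 or 48 h. Lysates separated by SDS-PAGE and blotted. Membranes blocked in 5% milk, primary antibodies overnight at 4 °C, HRP secondaries, chemiluminescent detection.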
# [9] = Cmax in plasma of human HCT116 cells xenografted BALB/c mouse at 80 mg/kg, po administered as single dose by LC-MS/MS analysis; assay type: ADME, organism-based; design: dose 80 mg/kg, route oral
# Outline: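 Tumour-bearing mice (n = 6 per group) given one oral dose of 80 mg/kg. Blood and tumour collected into heparinized tubes at 0, 0.25, 0.5, 1, 2, 4, 8, 12 and 24 h. Plasma obtained by centrifugation at 3000 rpm for 10 min. Samples stored at -80 °C and quantified by LC-MS/MS.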
# [10] = tested on: HCT-116; experiment: Effect on CDC37 expression in human HCT116 cells at 10 uM measured up to 48 hrs by Western blot analysis; assay type: cell-based; details: hct-116, 48 h; outline: as §5
# [11] = Stability of the compound in human plasma assessed as parent compound remaining at 1 uM measured after 90 mins by LC-MS/MS analysis; assay type: ADME, cell-free; details: read-out: Stability; outline: as §1
# [12] = tested on: A549; experiment: Antiproliferative activity against human A549 cells measured after 72 hrs by CCK8 assay; assay type: functional, cell-based; details: A549, 72 h; outline: as §3
# [13] = tested on: HCT-116; experiment: Effect on HSP90 expression in human HCT116 cells at 10 uM measured up to 48 hrs by Western blot analysis; assay type: cell-based; details: hct-116, 48 h; outline: as §5
# [14] = Stability of the compound in mouse plasma assessed as parent compound remaining at 1 uM measured after 30 mins by LC-MS/MS analysis; assay type: ADME, cell-free; details: read-out: Stability; outline: as §1
# [15] = biological target: T1, Glucocorticoid receptor (Homo sapiens, UniProt P04150); experiment: Effect on glucocorticoid receptor in human HCT116 cells up to 10 uM measured after 24 hrs by Western blot analysis; assay type: ADME, cell-based; outline: as §5
# T1 sequence (P04150 whole entry): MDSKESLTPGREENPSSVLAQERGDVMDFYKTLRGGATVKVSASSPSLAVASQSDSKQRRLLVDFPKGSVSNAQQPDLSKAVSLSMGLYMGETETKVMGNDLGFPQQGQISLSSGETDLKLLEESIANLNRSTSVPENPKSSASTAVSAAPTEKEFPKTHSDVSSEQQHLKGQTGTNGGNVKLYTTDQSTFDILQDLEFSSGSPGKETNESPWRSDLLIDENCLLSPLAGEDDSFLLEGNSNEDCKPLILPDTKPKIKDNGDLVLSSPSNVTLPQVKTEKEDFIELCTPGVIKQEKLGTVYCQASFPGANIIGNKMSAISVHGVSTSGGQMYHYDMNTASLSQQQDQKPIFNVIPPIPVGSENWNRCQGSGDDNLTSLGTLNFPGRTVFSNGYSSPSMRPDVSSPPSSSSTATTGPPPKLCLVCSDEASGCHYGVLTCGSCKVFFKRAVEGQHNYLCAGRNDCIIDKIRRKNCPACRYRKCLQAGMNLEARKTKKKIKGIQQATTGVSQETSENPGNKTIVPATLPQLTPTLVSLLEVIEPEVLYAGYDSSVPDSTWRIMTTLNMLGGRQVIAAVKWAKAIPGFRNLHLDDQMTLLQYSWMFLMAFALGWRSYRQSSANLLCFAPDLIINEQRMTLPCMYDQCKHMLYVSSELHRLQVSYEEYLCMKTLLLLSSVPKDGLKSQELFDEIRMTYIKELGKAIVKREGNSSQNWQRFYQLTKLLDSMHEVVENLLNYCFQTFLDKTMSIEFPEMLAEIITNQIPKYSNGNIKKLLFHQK
# [16] = Effect on HSP70 in human HCT116 cells up to 10 uM measured after 24 hrs by Western blot analysis; assay type: cell-based; outline: as §5
# [17] = Apparent volume of distribution during terminal phase in plasma of human HCT116 cells xenografted BALB/c mouse at 80 mg/kg, po administered as single dose by LC-MS/MS analysis; assay type: ADME, organism-based; details: read-out: Vz/F
# Outline: (§6)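 Xenograft mice (n = 6 per group) received a single 80 mg/kg oral dose. Plasma and tumour were sampled over 0–24 h into heparinized tubes and analysed by LC-MS/MS.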
# [18] = Tmax in plasma of human HCT116 cells xenografted BALB/c mouse at 80 mg/kg, po administered as single dose by LC-MS/MS analysis; assay type: ADME, organism-based; outline: as §4
# [19] = Apparent oral clearance in tumor of human HCT116 cells xenografted BALB/c mouse at 80 mg/kg administered as single dose by LC-MS/MS analysis; assay type: ADME, organism-based, Neoplasm; outline: as §6
compound,measurement,setting,value
Cc1cc(C)c(S(=O)(=O)N(CC(=O)O)c2ccc(Nc3ccnc(N4CCNCC4)n3)cc2)c(C)c1,"remaining at 1 h, 1 µM",[1],102%
same,half-life at 10 µM,[2],1.6 h
same,IC50,[3],1730 nM
same,half-life at 10 µM,[4],2.08 h
same,"remaining at 1.5 h, 1 µM",[5],105%
same,MRT,[6],6.02 h
same,Kd,[7],630 nM
same,Activity,[8],Non-Toxic
same,Cmax,[9],308 µg/mL
same,Activity,[10],Non-Toxic
same,"remaining at 1.5 h, 1 µM",[11],103%
same,IC50,[12],> 50000 nM
same,Activity,[13],Non-Toxic
same,"remaining at 0.5 h, 1 µM",[14],102%
same,Activity,[15],Non-Toxic
same,Activity,[16],Non-Toxic
same,Vd/F,[17],0.392 L/kg
same,Tmax,[18],0.5 h
same,CL/F,[19],9.93 mL/min/kg
